Key:
[1] = molecular target: T1, Adrenergic receptor alpha-1 (Rattus norvegicus, UniProt P15823+P23944+P43140); test: Binding affinity to alpha-1 adrenergic receptor determined by measurement of [3H]prazosin displacement from rat cortical membrane
T1 sequence (P15823 whole entry): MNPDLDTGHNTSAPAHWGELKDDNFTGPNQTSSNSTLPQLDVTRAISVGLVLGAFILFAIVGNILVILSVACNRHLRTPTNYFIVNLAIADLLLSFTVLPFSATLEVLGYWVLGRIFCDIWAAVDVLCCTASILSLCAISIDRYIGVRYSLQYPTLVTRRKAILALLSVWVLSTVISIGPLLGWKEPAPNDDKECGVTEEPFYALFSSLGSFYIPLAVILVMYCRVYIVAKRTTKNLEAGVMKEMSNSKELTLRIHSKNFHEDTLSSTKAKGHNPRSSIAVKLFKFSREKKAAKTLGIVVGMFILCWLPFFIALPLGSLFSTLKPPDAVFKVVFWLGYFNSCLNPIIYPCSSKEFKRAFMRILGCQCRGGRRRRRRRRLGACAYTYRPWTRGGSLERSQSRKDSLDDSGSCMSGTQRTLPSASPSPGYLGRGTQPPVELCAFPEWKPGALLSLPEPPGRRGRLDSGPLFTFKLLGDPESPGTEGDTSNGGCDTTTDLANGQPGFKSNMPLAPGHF
T1 sequence (P23944 whole entry): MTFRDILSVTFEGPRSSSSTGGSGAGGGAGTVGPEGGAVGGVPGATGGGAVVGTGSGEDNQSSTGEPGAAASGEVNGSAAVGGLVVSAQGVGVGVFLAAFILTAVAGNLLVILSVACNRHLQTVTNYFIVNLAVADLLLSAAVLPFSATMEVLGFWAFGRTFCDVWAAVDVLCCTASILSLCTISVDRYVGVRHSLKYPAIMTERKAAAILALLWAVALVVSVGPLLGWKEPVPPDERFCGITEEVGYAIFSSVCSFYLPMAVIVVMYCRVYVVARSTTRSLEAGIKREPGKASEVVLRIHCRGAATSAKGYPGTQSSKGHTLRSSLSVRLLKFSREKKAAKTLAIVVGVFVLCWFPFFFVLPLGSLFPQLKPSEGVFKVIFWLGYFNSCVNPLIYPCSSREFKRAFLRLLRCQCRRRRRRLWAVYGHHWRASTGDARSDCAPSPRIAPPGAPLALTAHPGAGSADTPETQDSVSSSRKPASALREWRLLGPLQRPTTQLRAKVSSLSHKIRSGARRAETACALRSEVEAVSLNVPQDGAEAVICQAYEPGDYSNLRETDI
T1 sequence (P43140 whole entry): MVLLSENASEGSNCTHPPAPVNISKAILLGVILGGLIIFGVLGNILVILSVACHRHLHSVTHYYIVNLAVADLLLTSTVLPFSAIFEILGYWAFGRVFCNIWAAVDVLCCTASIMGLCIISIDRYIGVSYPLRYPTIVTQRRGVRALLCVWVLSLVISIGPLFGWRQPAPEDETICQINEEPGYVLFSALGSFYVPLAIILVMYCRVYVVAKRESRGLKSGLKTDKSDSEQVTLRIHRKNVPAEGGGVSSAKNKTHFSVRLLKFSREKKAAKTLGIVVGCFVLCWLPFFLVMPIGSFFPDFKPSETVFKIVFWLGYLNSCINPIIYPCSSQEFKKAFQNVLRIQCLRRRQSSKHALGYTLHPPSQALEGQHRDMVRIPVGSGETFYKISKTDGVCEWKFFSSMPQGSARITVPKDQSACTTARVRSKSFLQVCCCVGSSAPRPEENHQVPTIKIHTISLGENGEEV
How it was run: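 Male Sprague-Dawley rat (150-200 g) cerebral cortex membranes, washed in 50 mM Tris-HCl/0.5 mM EDTA pH 7.4. 250 µg membrane protein incubated with 0.5 nM [3H]prazosin for 30 min at 25 °C in a 0.5 mL volume. Nonspecific binding defined by 10 µM phentolamine. IC50 estimated graphically; Ki calculated by Cheng-Prusoff.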

[2] = molecular target: T2, Adrenergic receptor alpha-2 (Rattus norvegicus) (UniProt P22086+P19328+P22909)
[3] = molecular target: T2, Adrenergic receptor alpha-2 (Rattus norvegicus); remark: listed apart in the source
[4] = molecular target: T3, Adrenergic receptor alpha-2 (Rattus norvegicus, UniProt P22086+P19328+P22909); test: Binding affinity to alpha-2 adrenergic receptor determined by measurement of [3H]yohimbine displacement from rat cortical membrane
T3 sequence (P22086 whole entry): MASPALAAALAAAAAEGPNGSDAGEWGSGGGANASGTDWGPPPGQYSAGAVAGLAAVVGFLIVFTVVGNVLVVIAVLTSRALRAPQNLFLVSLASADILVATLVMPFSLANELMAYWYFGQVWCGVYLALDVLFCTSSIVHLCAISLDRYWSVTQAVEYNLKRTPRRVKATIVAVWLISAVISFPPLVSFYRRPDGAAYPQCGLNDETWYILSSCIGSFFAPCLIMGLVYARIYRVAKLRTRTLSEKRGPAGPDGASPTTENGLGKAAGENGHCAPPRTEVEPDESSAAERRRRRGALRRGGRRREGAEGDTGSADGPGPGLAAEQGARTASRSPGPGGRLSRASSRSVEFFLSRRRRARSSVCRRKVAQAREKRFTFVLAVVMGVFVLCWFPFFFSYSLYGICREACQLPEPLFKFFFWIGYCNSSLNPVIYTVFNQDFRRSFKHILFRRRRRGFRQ
T3 sequence (P19328 whole entry): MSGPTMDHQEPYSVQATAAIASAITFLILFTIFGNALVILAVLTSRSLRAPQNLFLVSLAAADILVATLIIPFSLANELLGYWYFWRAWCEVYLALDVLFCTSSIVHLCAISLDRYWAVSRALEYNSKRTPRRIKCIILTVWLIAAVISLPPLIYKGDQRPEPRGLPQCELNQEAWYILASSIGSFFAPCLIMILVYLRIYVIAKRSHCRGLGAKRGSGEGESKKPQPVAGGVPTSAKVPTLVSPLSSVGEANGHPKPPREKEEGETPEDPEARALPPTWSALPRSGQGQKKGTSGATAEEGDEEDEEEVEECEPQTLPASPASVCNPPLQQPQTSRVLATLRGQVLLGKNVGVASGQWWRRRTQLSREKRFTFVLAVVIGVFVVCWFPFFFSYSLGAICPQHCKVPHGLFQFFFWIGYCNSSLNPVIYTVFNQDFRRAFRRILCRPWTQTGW
T3 sequence (P22909 whole entry): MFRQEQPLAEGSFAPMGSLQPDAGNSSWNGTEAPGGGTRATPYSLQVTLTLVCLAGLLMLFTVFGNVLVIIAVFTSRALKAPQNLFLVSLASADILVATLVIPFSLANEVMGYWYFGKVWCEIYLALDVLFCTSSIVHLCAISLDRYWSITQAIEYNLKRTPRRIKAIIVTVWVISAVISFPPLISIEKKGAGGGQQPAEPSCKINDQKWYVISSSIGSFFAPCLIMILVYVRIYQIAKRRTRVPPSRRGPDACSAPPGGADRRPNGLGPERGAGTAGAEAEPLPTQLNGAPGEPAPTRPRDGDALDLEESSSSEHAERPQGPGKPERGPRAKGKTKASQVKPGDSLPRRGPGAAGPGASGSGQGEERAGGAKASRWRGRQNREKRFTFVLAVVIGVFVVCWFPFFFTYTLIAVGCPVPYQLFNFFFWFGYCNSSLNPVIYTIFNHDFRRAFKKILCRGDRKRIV

Cavia porcellus = organism: Cavia porcellus; test: In vitro reversal of inhibitory effect of UK - 14304 on the contractile response of guinea pig ileum to field stimulation.; assay type: functional, organism-based; details: read-out: pA2 (converted)
How it was run: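 Ileum from female Dunkin-Hartley guinea pigs (250-300 g) held in Tyrode solution at 37 °C, gassed with O2, under 1 g tension. Field stimulation at 0.1 Hz (1-ms pulses, supramaximal voltage), with isometric contractions recorded. Cumulative UK-14304 curves were run, the second taken as control. Antagonist was then applied for 40 min before repeat agonist curves.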

| SMILES | Log Ki [1] | ID50 [2] [mg/kg] | ID50 [3] [mg/kg] | Log Ki [4] | Kb (Cavia porcellus) [nM] |
| --- | --- | --- | --- | --- | --- |
| CC(C)CS(=O)(=O)N1CCC[C@@H]2CN3CCc4cc5c(cc4[C@@H]3C[C@@H]21)OCO5 | -5.04 | 0.44 | 0.062 | -8.17 |  |
| O=S(=O)(CCO)N1CCC[C@@H]2CN3CCc4ccccc4[C@@H]3C[C@@H]21 | -4.89 | 1.34 | 0.046 | -8.16 |  |
| COC(=O)[C@@H]1[C@H]2C[C@H]3c4[nH]c5ccccc5c4CCN3C[C@@H]2CC[C@@H]1O |  | 2.8 | 0.185 |  |  |
| CS(=O)(=O)N1CCC[C@@H]2CN3CCc4cc5c(cc4[C@@H]3C[C@@H]21)OCO5 | -5.14 | 0.76 | 0.06 | -9.18 | 1 |
| CCCCS(=O)(=O)N1CCC[C@@H]2CN3CCc4ccccc4[C@@H]3C[C@@H]21 | -5.64 | 0.9 | 0.036 | -8.9 | 1.26 |
| COc1ccc2c(c1)CCN1C[C@H]3CCCN(S(=O)(=O)CC(C)C)[C@H]3C[C@@H]21 | -5.41 | 0.41 | 0.022 | -8.77 |  |
| CS(=O)(=O)N1CCC[C@@H]2CN3CCc4cc5c(cc4[C@@H]3C[C@@H]21)OCCO5 | -5.02 | 1.4 | 0.13 | -8.8 |  |
| COc1cc2c(cc1OC)[C@@H]1C[C@H]3[C@H](CCCN3S(C)(=O)=O)CN1CC2 | -4.46 | 1.6 | 0.38 | -8.01 |  |
| COCCS(=O)(=O)N1CCC[C@@H]2CN3CCc4cc(OC)ccc4[C@@H]3C[C@@H]21 | -5.03 | 0.3 | 0.09 | -9.22 |  |
| CS(=O)(=O)N1CCC[C@H]2CN3CCc4cc5c(cc4[C@@H]3C[C@@H]21)OCO5 | -5.65 |  |  | -7.56 |  |
| c1ccc2c(c1)OCC(C1=NCCN1)O2 (centres undefined) [IDAZOXAN] |  | 1.2 | 0.017 |  | 3.98 |
| CS(=O)(=O)N1CCC[C@H]2CN3CCc4cc5c(cc4[C@@H]3C[C@H]21)OCO5 | -5.95 |  |  | -7.24 |  |
| COc1ccc2c(c1)CCN1C[C@H]3CCCN(S(=O)(=O)CCl)[C@@H]3C[C@@H]21 | -5.13 |  |  | -8.95 |  |
| CS(=O)(=O)N1CCC[C@H]2[C@H]3c4cc5c(cc4CCN3CC[C@@H]21)OCO5 | -5.06 |  |  | -6.4 |  |

The next lines start with results.

| Log Ki [1] | ID50 [2] [mg/kg] | ID50 [3] [mg/kg] | Log Ki [4] | SMILES | Kb (Cavia porcellus) [nM] |
| --- | --- | --- | --- | --- | --- |
| -5.37 | 0.85 | 0.034 | -8.77 | CC(C)CS(=O)(=O)N1CCC[C@@H]2CN3CCc4ccccc4[C@@H]3C[C@@H]21 | 0.316 |
| -5.31 | > 10 | 0.053 | -8.81 | O=S(=O)(c1ccccc1)N1CCC[C@@H]2CN3CCc4ccccc4[C@@H]3C[C@@H]21 |  |
| -5.29 | 1.4 | 0.019 | -8.73 | CCCS(=O)(=O)N1CCC[C@@H]2CN3CCc4ccccc4[C@@H]3C[C@@H]21 | 0.398 |
| -5.31 | > 3 | 0.18 | -9.34 | COc1ccc(S(=O)(=O)N2CCC[C@@H]3CN4CCc5ccccc5[C@@H]4C[C@@H]32)cc1 | 1.58 |
| -4.97 | 1.1 | 0.019 | -8.82 | CCS(=O)(=O)N1CCC[C@@H]2CN3CCc4ccccc4[C@@H]3C[C@@H]21 | 5.01 |
| -5.26 | 1.2 | 0.0125 | -8.77 | CS(=O)(=O)N1CCC[C@@H]2CN3CCc4ccccc4[C@@H]3C[C@@H]21 |  |
| -4.99 | 0.21 | 0.013 | -9.18 | COc1ccc2c(c1)CCN1C[C@H]3CCCN(S(C)(=O)=O)[C@H]3C[C@@H]21 [DELEQUAMINE] | 0.2 |
| -5.13 | 0.24 | 0.062 | -8.63 | COCCS(=O)(=O)N1CCC[C@@H]2CN3CCc4ccccc4[C@@H]3C[C@@H]21 |  |
| -5.2 |  |  | -7.84 | COc1ccc2c(c1)CCN1C[C@@H]3CCCN(S(C)(=O)=O)[C@H]3C[C@@H]21 |  |
|  | 0.095 | 0.0065 |  | COc1ccc2c(c1)CCN1C[C@H]3CCCN(S(C)(=O)=O)[C@@H]3C[C@@H]21 | 0.2 |
